Bioassay records: PubChem BioAssay, Johns Hopkins Ion Channel Center
RGS4 act: potentiators or activators of RGS4. HEK293 M3R/inducible RGS4, carbachol calcium flux Fluo4; active compounds read low. B-score at 10 µM. 310,000 tested, 0.92% active;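 active means B-score of the integrated calcium signal more than 4 SD below the library mean, with starting fluorescence not abnormally high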;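 further: negative B-score means reduced calcium response which marks RGS4 activation or potentiation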
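Test system: HEK293 cells with stable M3R and inducible RGS4; also added: carbachol at ECmax as muscarinic agonist stimulus; schedule: dye loading 30 min 37 °C, buffer rest 30 min RT; technique: kinetic calcium fluorescence imaging with Fluo4-AM dye, 2 µM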
MrgX1 agonist: activates human MrgX1 receptor signaling. MrgX1-HEK293 cells, Fluo-4 calcium fluorescence, agonist mode; active compounds read high. B-score at 10 µM. 310,000 tested, 0.44% active;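 active means calcium response B-score plate-corrected fluorescence ratio at least 3 library SD, with starting fluorescence B-score inside 5 SD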
Target sequence (Q96LB2 whole entry, looked up): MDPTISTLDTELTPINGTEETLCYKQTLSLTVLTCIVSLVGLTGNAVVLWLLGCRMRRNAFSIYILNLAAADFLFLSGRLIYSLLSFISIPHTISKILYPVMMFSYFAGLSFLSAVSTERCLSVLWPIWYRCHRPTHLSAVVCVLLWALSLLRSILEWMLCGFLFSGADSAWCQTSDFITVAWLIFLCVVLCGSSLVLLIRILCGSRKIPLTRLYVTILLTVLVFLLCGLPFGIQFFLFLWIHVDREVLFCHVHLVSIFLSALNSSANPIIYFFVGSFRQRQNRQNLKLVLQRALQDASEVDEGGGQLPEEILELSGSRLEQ
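Assay system: stable human MrgX1 HEK293 cell line. Quantity: 15,000 cells per well. Schedule: cells plated overnight, dye loaded 0.5 h 37 °C, 0.5 h room temperature. Detection: Fluo-4 NW calcium-flux fluorescence, kinetic read. Read-out basis: peak-minus-minimum fluorescence over baseline, converted to B scores. Control set: positive and negative control wells on each plate.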
RGS4 inh: inhibitors of human RGS4. B-score at 10 µM. 310,000 tested, 0.45% active. HEK293 M3R/RGS4 inducible, Fluo-4 calcium flux; active compounds read high; triggered by carbachol at its EC20. AID 463165;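 active means B-score, a plate-corrected calcium signal, over three deviations above library mean, with baseline fluorescence within five deviations of library mean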;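 further: RGS4 expression induced by doxycycline in cells with stable M3 receptor; B-score is computed from the integrated fluorescence ratio over baseline after carbachol; higher B-score means a larger calcium signal and so more RGS4 inhibition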
Target sequence (P49798 whole entry, looked up): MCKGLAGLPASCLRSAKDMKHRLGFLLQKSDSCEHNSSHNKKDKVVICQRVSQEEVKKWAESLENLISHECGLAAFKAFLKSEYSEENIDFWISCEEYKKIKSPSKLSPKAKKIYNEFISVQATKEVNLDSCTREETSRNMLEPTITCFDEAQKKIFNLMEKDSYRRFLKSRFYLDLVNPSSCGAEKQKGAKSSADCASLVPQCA
MrgX1 antag: antagonists of human MrgX1 receptor; Q96LB2; MRGX1-HEK293 calcium flux, Fluo-4, BAM8-22 antagonism; active compounds read low; B-score at 10 µM; 310,000 tested, 1.3% active;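 active means calcium-response B-score plate-corrected more than 3 library SD below zero, starting fluorescence within 5 deviations, no agonist response on first addition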;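 further: peak minus trough fluorescence over baseline after final BAM8-22 challenge near maximal dose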
MrgX1 allo act: human MrgX1 positive allosteric modulation, primary screen; 310,000 tested, 0.63% active; B-score at 10 µM; MrgX1-HEK293, Fluo-4 calcium flux, FDSS; active compounds read high;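 active means plate-corrected calcium response at least 3 library SD above typical, normal starting fluorescence, not activating the receptor alone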;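 further: compound read alongside a low EC10 to EC30 dose of BAM8-22 agonist; peak minus trough fluorescence over baseline measured at the second addition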
RGS4 block valid: RGS4 inhibitor validation; shares compounds with RGS4 inh; HEK293 M3R/RGS4, carbachol calcium Fluo-4 fluorescence; carbachol added at its EC20; 0 = buffer wells, 100 = carbachol control; calcium response, % at 10 µM; 1,700 tested, 65% active;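 active means duplicate-averaged calcium response above the buffer-only control mean plus 5 SD of those controls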;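 further: integrated fluorescence ratio F max minus min over baseline F0; higher response in RGS4-induced cells means RGS4 inhibition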
M3R Ca ctr: checks RGS4 inhibitor effects in non-induced HEK293 M3R cells. AID 493000. 1,900 tested, 20% active. carbachol calcium Fluo-4; submaximal (EC20) carbachol stimulus; buffer wells 0%, carbachol control wells 100%. shares compounds with RGS4 inh. activity (percent), % at 10 µM; call rule not given here;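 further: RGS4 induction absent so cells express M3R without RGS4; higher means more calcium signal and flags a non-specific hit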
M3R basal Ca ctr: second RGS4 inhibitor counter-screen in uninduced cells lacking carbachol; shares compounds with RGS4 inh; HEK293 M3R/RGS4 non-induced, Fluo-4 calcium, no carbachol; normalised: buffer wells 0%, carbachol wells 100%; calcium response (agonist-mode artifact), % at 10 µM; 1,900 tested, 22% active;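 active means duplicate-averaged calcium rise in uninduced cells above buffer wells' mean plus 5 SD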
Hits are given with their value; . = inactive; / = no result shown. Compounds with a hit are over-represented: about 3.5% of the library has one in this group of screens.

SMILES	RGS4 act	MrgX1 agonist	RGS4 inh	MrgX1 antag	MrgX1 allo act	RGS4 block valid	M3R Ca ctr	M3R basal Ca ctr
CCc1ccc(NC(=O)CCNC(=O)N2C[C@H]3C[C@@H](C2)c2cccc(=O)n2C3)cc1	.	.	.	.	.	/	/	/
CCN1C(=O)C(=Cc2ccc(C)s2)C(=O)N(CC)C1=S	.	.	.	.	.	/	/	/
O=C(O)Cn1cc(/C=C2\C(=O)NC(=O)N(Cc3ccco3)C2=O)c2ccccc21	.	.	.	.	.	/	/	/
Cn1cc(C(O)CN2CCCCC2)c2ccccc21 (stereo not given)	.	.	.	.	.	/	/	/
CCOC(=O)C1(CCc2ccccc2)CCN(C2CCSCC2)CC1	.	.	.	.	.	/	/	/
O=C1NC(=O)C(=Cc2ccc(Sc3ccccc3)o2)C(=O)N1	.	.	9.9	.	.	5.0%	.	29%
Cc1c(C=C2C(=O)N(C)C(=S)N(C)C2=O)c2ccccc2n1CC(=O)NCC1CCCO1 (stereo not given)	.	.	5.1	.	.	54%	.	24%
c1ccc2nc(N3CCNCC3)ccc2c1	/	.	/	.	.	/	/	/
CN1C(=O)C(=Cc2ccc(Sc3ccccc3)o2)C(=O)N(C)C1=S	.	.	.	.	.	.	.	8.5%
Cn1c(O)c(C=NC2CCN(Cc3ccccc3)CC2)c(=O)[nH]c1=O	.	.	.	.	.	/	/	/
CCc1cc2c(s1)NC(=O)CN=C2c1cccs1	.	.	5.96	.	.	24.5%	31.0%	.
O=C1NC(=O)N(Cc2ccc(F)cc2)C(=O)/C1=C\C=C\c1ccco1	.	.	12	.	8.3	10%	.	12%
C#C[C@@]1(O)CCC2C3CCC4=C/C(=N/OCC(=O)NC(CCC(N)=O)C(=O)O)CC[C@]4(C)C3CC[C@@]21C (stereo not given in full)	.	.	.	.	.	/	/	/
CCNC(=O)C1OC(n2cnc3c(N)ncnc32)C(O)C1O (stereo not given)	.	30	15.2	.	.	48.5%	71.5%	.
C[N+]1(C)C2CC(OC(=O)[C@H](CO)c3ccccc3)CC1C1OC12 (stereo not given in full)	/	.	/	.	.	/	/	/
CC[C@H]1CN2CC[C@@]3(C(=O)Nc4ccccc43)[C@@H]2C[C@@H]1/C(=C\OC)C(=O)OC	.	.	.	.	.	/	/	/
CCOc1ccc(N2C(=O)/C(=C\c3cccs3)C(=O)NC2=S)cc1	.	.	.	.	.	/	.	.
COc1cc2c(c(OC)c1OC)-c1ccc(O)cc1[C@@H](NC(C)=O)CC2	.	.	.	.	.	/	/	/
O=C(N/N=C/c1c(O)n(CCc2ccccc2)c(=O)[nH]c1=O)c1ccccc1	.	.	.	-5.4	.	.	.	7.5%
CCCCCSc1cc(O)c(C(CNC)C(C)C)cc1OC (stereo not given)	.	.	.	.	.	/	/	/
CCn1cc(/C=c2/sc3n(c2=O)C2c4ccccc4OC(C)(N=3)C2C(=O)OC)c(C)n1 (stereo not given)	.	.	.	.	.	/	/	/
O=c1[nH]c(=O)n(-c2ccc(F)cc2)c(O)c1/C=C1\C=Nc2ccccc21	.	.	.	.	.	/	/	/
CC12CN3CN(C1)CC(C)(C3)C2=NO	.	.	5.2	.	.	.	.	.
CC1(C)CN(S(=O)(=O)OCC(Cl)(Cl)Cl)C(=O)N1	.	.	.	.	.	/	/	/
Cn1cccc1/C=C1/C(=O)NC(=S)N(Cc2ccc(F)cc2)C1=O	.	.	7.2	.	7	.	.	.
SMILES	RGS4 act	MrgX1 agonist	RGS4 inh	MrgX1 antag	MrgX1 allo act	RGS4 block valid	M3R Ca ctr	M3R basal Ca ctr
COc1ccc(-n2c(O)c(/C=C3\C=Nc4ccc(Br)cc43)c(=O)[nH]c2=O)c(OC)c1	.	.	26	.	.	55%	.	326%
O=C1NC(=O)C(=Cc2ccc(-c3ccc(Cl)cc3)o2)C(=O)N1	.	.	14	.	.	16%	.	8.5%
COc1ccc(-n2c(C)nc3ccccc3c2=O)c([N+](=O)[O-])c1	.	.	.	.	.	/	/	/
O=c1c2ccccc2nc(-c2cccs2)n1-c1ccccc1	.	.	.	.	.	/	/	/
C=C1[C@@H](OC(C)=O)[C@]23C[C@@H]1[C@@H](OC(C)=O)CC2[C@]12C4C[C@H]3[C@H]1N(CC)C[C@]4(C)CC[C@@H]2O (stereo not given in full)	.	.	.	.	.	/	/	/
CN1C(=O)NC(=O)/C(=C/c2ccc([N+](=O)[O-])s2)C1=O	.	.	7.2	.	.	14%	.	.
Cc1nn(Cc2ccccc2)c(C)c1C=C1C(=O)NC(=S)NC1=O	.	.	14	.	.	70%	.	8.0%
COc1ccc(OC)c(N2C(=O)NC(=O)/C(=C\c3ccc([N+](=O)[O-])s3)C2=O)c1	.	.	8	.	.	18%	.	.
Cc1ccc(NP(=O)(Nc2ccc(C)cc2)Oc2ccccc2)cc1	.	.	.	.	.	/	/	/
CN1C(=O)C(=Cc2coc3ccccc3c2=O)C(=O)N(C)C1=O	.	.	.	.	.	/	/	/
Cc1ccc(Sc2ccc(C=C3C(=O)N(C)C(=O)N(C)C3=O)o2)cc1	.	.	.	.	.	.	.	79.5%
Cn1cccc1/C=C1/C(=O)NC(=O)N(Cc2ccc(F)cc2)C1=O	.	.	.	.	.	.	.	9.0%
CCCC1(CCC)C(=O)NC(=Nc2ccc(C)cc2)NC1=O	.	.	.	.	.	/	/	/
CN1CCN(c2ccc([N+](=O)[O-])c(N3CCCCC3)c2)CC1	.	.	.	.	.	/	/	/
CCS(=O)(=O)NC(C)c1nnc2n1-c1ccc(Br)cc1C(c1ccccc1Cl)=NC2 (stereo not given)	.	.	.	.	.	/	/	/
Cc1ccc(Cn2ccccc2=N)cc1	.	.	.	.	.	/	/	/
Cc1cccc(-n2c(O)c(/C=C3/C(c4ccccc4)=Nc4ccccc43)c(=O)[nH]c2=O)c1	.	47	.	.	.	/	.	29%
COc1ccc(C2CC(c3c(O)n(CCc4ccccc4)c(=O)[nH]c3=O)=NN2)cc1OC (stereo not given)	.	.	8.1	.	.	.	.	.
CN1CCc2cc(O)cc3c2[C@H]1Cc1ccc(O)c(O)c1-3	.	.	7.3	.	.	30%	.	.
C=CCN1C(=O)NC(=O)/C(=C/C=C/c2ccccc2)C1=O	.	/	5.3	/	/	26%	.	18%
